ChEMBL document CHEMBL1147759, “Substituted indanylacetic acids as PPAR-alpha-gamma activators” (Bioorg Med Chem Lett, 2006)

What was measured:
[1] = biological target: T1, Peroxisome proliferator-activated receptor alpha (Homo sapiens, UniProt Q07869); assay: Activity against PPAR alpha in human by FRET assay
T1 sequence (Q07869 whole entry): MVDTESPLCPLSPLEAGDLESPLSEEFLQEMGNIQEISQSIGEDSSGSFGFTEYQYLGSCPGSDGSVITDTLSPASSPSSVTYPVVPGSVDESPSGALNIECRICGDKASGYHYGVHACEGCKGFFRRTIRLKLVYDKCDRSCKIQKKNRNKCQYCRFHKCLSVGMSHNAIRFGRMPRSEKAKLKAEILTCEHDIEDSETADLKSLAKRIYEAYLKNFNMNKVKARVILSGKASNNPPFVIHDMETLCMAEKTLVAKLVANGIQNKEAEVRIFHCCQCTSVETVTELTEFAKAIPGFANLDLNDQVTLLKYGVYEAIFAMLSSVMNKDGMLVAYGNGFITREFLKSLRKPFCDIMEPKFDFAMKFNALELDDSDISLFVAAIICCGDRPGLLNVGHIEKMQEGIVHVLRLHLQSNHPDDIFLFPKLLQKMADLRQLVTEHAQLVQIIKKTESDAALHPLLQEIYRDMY
Procedure, shortened: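 Human PPAR-α ligand-binding domain (GST-tagged), incubated with compound, europium-labelled anti-GST antibody, biotinylated CREB-binding protein co-activator and streptavidin-APC. Time-resolved FRET read with excitation at 340 nm and emission at 615 and 640 nm. EC50 taken as the mean of at least three experiments.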

[2] = biological target: T2, Peroxisome proliferator-activated receptor gamma (Homo sapiens, UniProt P37231); assay: Activity against PPAR gamma in human by FRET assay
T2 sequence (P37231 whole entry): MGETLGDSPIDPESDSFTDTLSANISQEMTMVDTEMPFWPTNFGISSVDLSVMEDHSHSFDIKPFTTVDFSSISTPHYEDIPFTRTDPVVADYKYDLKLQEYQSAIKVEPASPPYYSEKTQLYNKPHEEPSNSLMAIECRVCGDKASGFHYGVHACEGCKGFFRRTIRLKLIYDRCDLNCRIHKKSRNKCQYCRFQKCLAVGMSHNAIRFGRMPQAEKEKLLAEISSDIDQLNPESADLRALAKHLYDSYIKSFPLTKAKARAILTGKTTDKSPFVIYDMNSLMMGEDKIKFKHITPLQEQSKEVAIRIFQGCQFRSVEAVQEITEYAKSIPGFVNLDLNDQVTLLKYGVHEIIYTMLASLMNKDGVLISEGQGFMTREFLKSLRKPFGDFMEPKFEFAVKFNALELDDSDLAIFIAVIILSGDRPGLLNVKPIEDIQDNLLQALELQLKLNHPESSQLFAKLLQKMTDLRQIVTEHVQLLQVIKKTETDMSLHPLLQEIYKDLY

EC50 [1] | EC50 [2] | SMILES
46 nM | 43 nM | CCC(C(=O)O)C1CCc2cc(OCCc3nc(-c4ccc(C)c(F)c4)oc3C)ccc21 (stereo not given)
327 nM | > 10000 nM | CCC(C(=O)O)C1CCc2cc(OCCc3nc(-c4ccccc4)oc3C)c(C(C)=O)cc21 (stereo not given)
5480 nM | 738 nM | CCC(C(=O)O)C1CCc2cc(OCCc3nc(-c4ccc(Cl)cc4Cl)oc3C)ccc21 (stereo not given)
559 nM | 49 nM | CCC(C(=O)O)C1CCc2cc(OCCc3nc(-c4ccccc4F)oc3C)ccc21 (stereo not given)
670 nM | > 10000 nM | CCC(C(=O)O)C1CCc2cc(OCc3cc(-c4ccccc4)on3)ccc21 (stereo not given)
181 nM | > 10000 nM | CCC(C(=O)O)C1CCc2cc(OCCc3nc(-c4ccccc4)oc3C)c(Br)cc21 (stereo not given)
75 nM | 77 nM | CCC(C(=O)O)C1CCc2cc(OCCc3nc(-c4ccc(F)c(C)c4)oc3C)ccc21 (stereo not given)
> 10000 nM | > 10000 nM | CC[C@@H](C(=O)O)[C@H]1CCc2cc(OCCc3nc(-c4ccc(C)cc4)oc3C)ccc21
232 nM | > 10000 nM | CCC(C(=O)O)C1CCc2cc(OCCCc3nc(-c4ccccc4)oc3C(F)(F)F)ccc21 (stereo not given)
62 nM | 6 nM | CC[C@H](C(=O)O)[C@@H]1CCc2cc(OCCc3nc(-c4ccccc4)oc3C)ccc21
1520 nM | > 10000 nM | CC[C@@H](C(=O)O)[C@@H]1CCc2cc(OCCc3nc(-c4ccc(C)cc4)oc3C)ccc21
383 nM | 306 nM | CCC(C(=O)O)C1CCc2cc(OCCc3coc(-c4ccccc4)n3)ccc21 (stereo not given)
26 nM | 19 nM | CC[C@H](C(=O)O)[C@H]1CCc2cc(OCCc3nc(-c4ccccc4)oc3C)ccc21
> 10000 nM | > 10000 nM | CCC(C(=O)O)C1CCc2cc(OCCn3nc(-c4ccccc4)c4ccccc4c3=O)ccc21 (stereo not given)
48 nM | 83 nM | CC[C@H](C(=O)O)[C@H]1CCc2cc(OCCc3nc(-c4ccc(C)cc4)oc3C)ccc21
127 nM | 294 nM | CCC(C(=O)O)C1CCc2cc(OCCc3nc(-c4ccccc4)oc3C)c(Cl)cc21 (stereo not given)
58 nM | 290 nM | CCC(C(=O)O)C1CCc2cc(OCCc3nc(-c4ccccc4)oc3C)c(-c3ccccc3)cc21 (stereo not given)
> 10000 nM | > 10000 nM | CCC(C(=O)O)C1CCc2cc(OCCNC(=O)c3ccccc3)ccc21 (stereo not given)
> 10000 nM | 347 nM | CCC(C(=O)O)C1CCc2cc(OCCc3nc(-c4ccccc4)oc3C(C)C)ccc21 (stereo not given)
63 nM | 225 nM | CC[C@@H](C(=O)O)[C@H]1CCc2cc(OCCc3nc(-c4ccc(Cl)c(Cl)c4)oc3C)ccc21
523 nM | 368 nM | CCC(C(=O)O)C1CCc2cc(OCCc3nc(-c4c(F)cccc4F)oc3C)ccc21 (stereo not given)
57 nM | 46 nM | CC[C@H](C(=O)O)[C@@H]1CCc2cc(OCCc3nc(-c4ccc(Cl)c(Cl)c4)oc3C)ccc21
> 10000 nM | > 10000 nM | CCC(C(=O)O)C1CCc2cc(OCc3ccc(-c4nc(-c5ccccc5)oc4C)cc3)ccc21 (stereo not given)
119 nM | 22 nM | CCC(C(=O)O)C1CCc2cc(OCCc3nc(-c4ccc(C(C)C)cc4)oc3C)ccc21 (stereo not given)
92 nM | 206 nM | CCC(C(=O)O)C1CCc2cc(OCCc3nc(-c4ccc(Cl)cc4)oc3C)ccc21 (stereo not given)
> 10000 nM | > 10000 nM | CCC(C(=O)O)C1CCc2cc(OCCNC(=O)Nc3ccc(C)cc3)ccc21 (stereo not given)
637 nM | 153 nM | CCC(C(=O)O)C1CCc2cc(OCCc3nc(-c4ccccc4C)oc3C)ccc21 (stereo not given)

More lines, now with the values behind:

SMILES | EC50 [1] | EC50 [2]
CCC(C(=O)O)C1CCc2cc(OCCc3nc(-c4ccc5c(c4)OCO5)oc3C)ccc21 (stereo not given) | 354 nM | 14 nM
CCC(C(=O)O)C1CCc2cc(OCCc3nc(-c4ccc(OC)c(OC)c4)oc3C)ccc21 (stereo not given) | 1130 nM | 84 nM
CCC(C(=O)O)C1CCc2cc(OCCc3nc(Cc4ccc(F)cc4)oc3C)ccc21 (stereo not given) | 204 nM | 523 nM
CCC(C(=O)O)C1CCc2cc(OCCc3nc(-c4ccc(C)cc4)oc3C)ccc21 (stereo not given) | 65 nM | 45 nM
CCC(C(=O)O)C1CCc2cc(OCCc3nc(COc4ccccc4)oc3C)ccc21 (stereo not given) | 61 nM | 45 nM
CCC(C(=O)O)C1CCc2cc(OCCc3nc(-c4ccccc4)oc3C)c(-c3ccc(OC)cc3)cc21 (stereo not given) | 23 nM | 124 nM
CCC(C(=O)O)C1CCc2cc(OCCc3nc(-c4cccc(C(F)(F)F)c4)oc3C)ccc21 (stereo not given) | 171 nM | 21 nM
CCC(C(=O)O)C1CCc2cc(OCCc3nc(-c4ccc(C(C)(C)C)cc4)oc3C)ccc21 (stereo not given) | 240 nM | 19 nM
CCc1ccc(-c2nc(CCOc3ccc4c(c3)CCC4C(CC)C(=O)O)c(C)o2)cc1 (stereo not given) | 109 nM | 40 nM
CCC(C(=O)O)C1CCc2cc(OCCc3nc(-c4cccc(OC)c4)oc3C)ccc21 (stereo not given) | 254 nM | 1 nM
CCC(C(=O)O)C1CCc2cc(OCc3nc(-c4ccccc4)oc3C)ccc21 (stereo not given) | 1220 nM | 632 nM
CCC(C(=O)O)C1CCc2cc(OCCc3nc(-c4ccco4)oc3C)ccc21 (stereo not given) | 745 nM | 396 nM
CCC(C(=O)O)C1CCc2cc(OCCc3nc(-c4cccc(C)c4)oc3C)ccc21 (stereo not given) | 271 nM | 34 nM
CCC(C(=O)O)C1CCc2cc(OCCc3nc(C4CCCCC4)oc3C)ccc21 (stereo not given) | 111 nM | 136 nM
CCC(C(=O)O)C1CCc2cc(OCCc3nc(-c4ccccc4)oc3C)c(-c3ccc(Cl)cc3)cc21 (stereo not given) | 45 nM | 168 nM
CCC(C(=O)O)C1CCc2cc(OCCc3nc(C4CCCC4)oc3C)ccc21 (stereo not given) | 202 nM | 212 nM
CCC(C(=O)O)C1CCc2cc(OCCc3nc(-c4ccc(OC)cc4)oc3C)ccc21 (stereo not given) | 199 nM | 42 nM
CCC(C(=O)O)C1CCc2cc(OCCc3nc(-c4ccc5c(c4)OCC5)oc3C)ccc21 (stereo not given) | 65 nM | 6 nM
CCC(C(=O)O)C1CCc2cc(OCCc3nc(-c4cc(C)on4)oc3C)ccc21 (stereo not given) | 827 nM | 762 nM

SMILES | EC50 [1] | EC50 [2]
CCC(C(=O)O)C1CCc2cc(OCCc3nc(-c4ccccc4)oc3-c3ccccc3)ccc21 (stereo not given) | > 10000 nM | 617 nM
CCc1oc(-c2ccccc2)nc1CCOc1ccc2c(c1)CCC2C(CC)C(=O)O (stereo not given) | 354 nM | 46 nM
CC[C@H](C(=O)O)[C@@H]1CCc2cc(OCCc3nc(-c4ccc(F)cc4)oc3C)ccc21 | 94 nM | 46 nM
CCC(C(=O)O)C1CCc2cc(OCCc3nc(-c4cc5ccccc5s4)oc3C)ccc21 (stereo not given) | 287 nM | 37 nM
CCCCc1ccc(-c2nc(CCOc3ccc4c(c3)CCC4C(CC)C(=O)O)c(C)o2)cc1 (stereo not given) | 82 nM | 16 nM
CCC(C(=O)O)C1CCc2cc(OCCc3nc(-c4ccc(C)c(C)c4)oc3C)ccc21 (stereo not given) | 38 nM | 32 nM
CCC(C(=O)O)C1CCc2cc(OCCc3nc(-c4ccc5ccccc5c4)oc3C)ccc21 (stereo not given) | 104 nM | 16 nM
CCC(C(=O)O)C1CCc2cc(OCCc3nc(COc4ccc(Cl)cc4)oc3C)ccc21 (stereo not given) | 53 nM | 104 nM
CC[C@@H](C(=O)O)[C@H]1CCc2cc(OCCc3nc(-c4ccc(F)cc4)oc3C)ccc21 | 868 nM | > 10000 nM
CC[C@@H](C(=O)O)[C@H]1CCc2cc(OCCc3nc(-c4ccccc4)oc3C)ccc21 | > 10000 nM | 605 nM
CCC(C(=O)O)C1CCc2cc(OCCc3nc(-c4cc(C(F)(F)F)cc(C(F)(F)F)c4)oc3C)ccc21 (stereo not given) | 1170 nM | 247 nM
CCC(C(=O)O)C1CCc2cc(OCCc3nc(Cc4ccccc4)oc3C)ccc21 (stereo not given) | 718 nM | 330 nM
CC[C@@H](C(=O)O)[C@@H]1CCc2cc(OCCc3nc(-c4ccccc4)oc3C)ccc21 | 350 nM | 95 nM
CCC(C(=O)O)C1CCc2cc(OCc3nc(-c4ccccc4)oc3C(F)(F)F)ccc21 (stereo not given) | 1000 nM | > 10000 nM
CCC(C(=O)O)C1CCc2cc(OCCc3nc(-c4cccc5ccccc45)oc3C)ccc21 (stereo not given) | 451 nM | 113 nM
CCC(C(=O)O)C1CCc2cc(OCCc3nc(-c4ccc(-c5ccccc5)cc4)oc3C)ccc21 (stereo not given) | 3280 nM | 43 nM
CCC(C(=O)O)C1CCc2cc(OCCc3nc(-c4cccc(F)c4)oc3C)ccc21 (stereo not given) | 336 nM | 61 nM
Cc1oc(-c2ccccc2)nc1CCOc1ccc2c(c1)CCC2C(C)C(=O)O (stereo not given) | 1000 nM | 104 nM
CCC(C(=O)O)C1CCc2cc(OCCc3nc(-c4ccc(C(F)(F)F)cc4)oc3C)ccc21 (stereo not given) | 58 nM | 205 nM
